Data reported in ChEMBL document CHEMBL4477166, “18β-Glycyrrhetinic Acid Derivatives Possessing a Trihydroxylated A Ring Are Potent Gram-Positive Antibacterial Agents” (2016).
≈ marks a conversion by molar mass, not a printed value. Calls of active or inactive are those of the source. The calls are words filed in the database; no cut-off is given here.

How the values were obtained:
Staphylococcus aureus [1] = experiment: Antibacterial activity against methicillin-resistant Staphylococcus aureus by microdilution assay; format: functional
Summary of the method: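 Log-phase cells seeded at 1 × 10⁵ CFU/mL. Twofold serial dilutions made in broth with DMSO cosolvent, at most 1% v/v. Turbidity read at 620 nm before and after incubation with vigorous shaking. MIC is the lowest concentration with no apparent growth versus the medium-plus-vehicle control. Run in triplicate.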

Pseudomonas aeruginosa [2] = experiment: Antibacterial activity against Pseudomonas aeruginosa at 100 uM measured after 5 to 6 hrs by microdilution assay; format: functional, organism-based
Bacillus subtilis = experiment: Antibacterial activity against Bacillus subtilis ATCC 6051 by microdilution assay; format: functional
Summary of the method: (§1)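 Turbidimetric broth microdilution. Log-phase cells were washed and resuspended in broth (LB at 37 °C for B. subtilis and S. aureus; oat bran broth at 28 °C for S. scabies) and seeded at 1 × 10⁵ CFU/mL. Twofold serial dilutions were made with DMSO ≤1% (v/v). A620 was read, then plates were incubated with vigorous shaking. MIC was the lowest concentration with no apparent growth versus vehicle-only medium without cells. Run in triplicate.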

Streptomyces scabiei = experiment: Antibacterial activity against Streptomyces scabiei CGMCC4.7610246 by microdilution assay; format: functional; summary of the method: as §1
Escherichia coli = experiment: Antibacterial activity against Escherichia coli at 100 uM measured after 5 to 6 hrs by microdilution assay; format: functional, organism-based
Staphylococcus aureus [3] = experiment: Antibacterial activity against Staphylococcus aureus ATCC 25923 by microdilution assay; format: functional; summary of the method: as §1
Pseudomonas aeruginosa [4] = experiment: Antibacterial activity against multi-drug resistant Pseudomonas aeruginosa at 100 uM measured after 5 to 6 hrs by microdilution assay; format: functional, organism-based
Summary of the method: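 Log-phase cells seeded at 1 × 10⁵ CFU/mL. Single-dose screen at 100 μM, with DMSO cosolvent at most 1% v/v. Growth measured turbidimetrically at 620 nm, before and after incubation with vigorous shaking.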

Row | Structure (SMILES) | MIC (Staphylococcus aureus [1]) [µg/mL] | Activity (Pseudomonas aeruginosa [2]) | MIC (Bacillus subtilis) [µg/mL] | MIC (Streptomyces scabiei) [µg/mL] | Activity (Escherichia coli) | MIC (Staphylococcus aureus [3]) [µg/mL] | Activity (Pseudomonas aeruginosa [4])
1 | CC1(C)[C@@H](O)[C@@H]2O[C@@H]2[C@]2(C)[C@H]3C(=O)C=C4[C@@H]5C[C@@](C)(C(=O)OCc6ccccc6)CC[C@]5(C)CC[C@@]4(C)[C@]3(C)CC[C@@H]12 | > 50 | inactive | > 50 | > 50 | inactive | > 50 | inactive
2 | CC1(C)[C@@H](O)CC[C@]2(C)[C@H]3CC=C4[C@@H]5C[C@@](C)(C(=O)OCc6ccccc6)CC[C@]5(C)CC[C@@]4(C)[C@]3(C)CC[C@@H]12 | > 50 | inactive | > 50 | > 50 | inactive | > 50 | inactive
3 | CC1(C)[C@@H](O)[C@@H]2O[C@@H]2[C@]2(C)[C@H]3CC=C4[C@@H]5C[C@@](C)(C(=O)OCc6ccccc6)CC[C@]5(C)CC[C@@]4(C)[C@]3(C)CC[C@@H]12 | > 50 | inactive | > 50 | > 50 | inactive | > 50 | inactive
4 | CC1(C)[C@@H](O)[C@@H](O)[C@H](O)[C@]2(C)[C@H]3CC=C4[C@@H]5C[C@@](C)(C(=O)OCc6ccccc6Cl)CC[C@]5(C)CC[C@@]4(C)[C@]3(C)CC[C@@H]12 | > 50 | inactive | > 50 | > 50 | inactive | > 50 | inactive
5 | CC1(C)[C@@H](O)[C@@H](O)[C@H](O)[C@]2(C)[C@H]3C(=O)C=C4[C@@H]5C[C@@](C)(C(=O)OCc6ccc([N+](=O)[O-])cc6)CC[C@]5(C)CC[C@@]4(C)[C@]3(C)CC[C@@H]12 | > 50 | inactive | > 50 | > 50 | inactive | > 50 | inactive
6 | CC1(C)[C@@H](O)[C@@H](O)[C@H](O)[C@]2(C)[C@H]3C(=O)C=C4[C@@H]5C[C@@](C)(C(=O)OCc6ccccc6)CC[C@]5(C)CC[C@@]4(C)[C@]3(C)CC[C@@H]12 | 4 (≈ 6.75 µM) | inactive | > 37.8 | > 37.8 | inactive | > 37.8 | inactive
7 | CC(C)OC(=O)[C@@]1(C)CC[C@]2(C)CC[C@]3(C)C(=CC(=O)[C@@H]4[C@@]5(C)[C@@H](O)[C@H](O)[C@H](O)C(C)(C)[C@@H]5CC[C@]43C)[C@@H]2C1 | 8 (≈ 14.7 µM) | inactive | > 34.8 | > 34.8 | inactive | > 34.8 | inactive
8 | CC1(C)[C@H](O)[C@@H]2O[C@@H]2[C@]2(C)[C@H]3CC=C4[C@@H]5C[C@@](C)(C(=O)OCc6ccccc6)CC[C@]5(C)CC[C@@]4(C)[C@]3(C)CC[C@@H]12 | > 50 | inactive | > 50 | > 50 | inactive | > 50 | inactive
9 | CC1(C)[C@@H](O)[C@@H](O)[C@H](O)[C@]2(C)[C@H]3CC=C4[C@@H]5C[C@@](C)(C(=O)O)CC[C@]5(C)CC[C@@]4(C)[C@]3(C)CC[C@@H]12 | > 32 | inactive | > 31.2 | 31.2 (≈ 63.8 µM) | inactive | 15.6 (≈ 31.9 µM) | inactive
10 | CC1(C)C(=O)CC[C@]2(C)[C@H]3C(=O)C=C4[C@@H]5C[C@@](C)(C(=O)OCc6ccccc6)CC[C@]5(C)CC[C@@]4(C)[C@]3(C)CC[C@@H]12 | > 50 | inactive | > 50 | > 50 | inactive | > 50 | inactive
11 | CC1(C)C(=O)[C@@H]2O[C@@H]2[C@]2(C)[C@H]3C(=O)C=C4[C@@H]5C[C@@](C)(C(=O)OCc6ccccc6)CC[C@]5(C)CC[C@@]4(C)[C@]3(C)CC[C@@H]12 | > 50 | inactive | > 50 | > 50 | inactive | > 50 | inactive
12 | CCCOC(=O)[C@@]1(C)CC[C@]2(C)CC[C@]3(C)C(=CC(=O)[C@@H]4[C@@]5(C)[C@@H](O)[C@H](O)[C@H](O)C(C)(C)[C@@H]5CC[C@]43C)[C@@H]2C1 | 2 (≈ 3.67 µM) | inactive | > 34.8 | 4.3 (≈ 7.89 µM) | inactive | 4.3 (≈ 7.89 µM) | inactive
13 | CC(C)OC(=O)[C@@]1(C)CC[C@]2(C)CC[C@]3(C)C(=CC[C@@H]4[C@@]5(C)[C@@H](O)[C@H](O)[C@H](O)C(C)(C)[C@@H]5CC[C@]43C)[C@@H]2C1 | 2 (≈ 3.77 µM) | inactive | > 33.9 | 4.2 (≈ 7.91 µM) | inactive | 8.4 (≈ 15.8 µM) | inactive
14 | CC1(C)[C@@H](O)[C@@H](O)[C@H](O)[C@]2(C)[C@H]3CC=C4[C@@H]5C[C@@](C)(C(=O)OCc6ccccc6)CC[C@]5(C)CC[C@@]4(C)[C@]3(C)CC[C@@H]12 | 8 (≈ 13.8 µM) | inactive | > 36.9 | > 36 | inactive | > 36.9 | inactive
15 | CC1(C)[C@@H](O)[C@@H](O)[C@H](O)[C@]2(C)[C@H]3CC=C4[C@@H]5C[C@@](C)(C(=O)OCc6ccc(Cl)cc6)CC[C@]5(C)CC[C@@]4(C)[C@]3(C)CC[C@@H]12 | > 50 | inactive | > 50 | > 50 | inactive | > 50 | inactive
16 | CC1(C)[C@H](O)[C@@H](O)[C@H](O)[C@]2(C)[C@H]3C(=O)C=C4[C@@H]5C[C@@](C)(C(=O)OCc6ccccc6)CC[C@]5(C)CC[C@@]4(C)[C@]3(C)CC[C@@H]12 | 4 (≈ 6.75 µM) | inactive | > 37.8 | > 37.8 | inactive | > 37.8 | inactive
17 | CC1(C)C(=O)CC[C@]2(C)[C@H]3CC=C4[C@@H]5C[C@@](C)(C(=O)OCc6ccccc6)CC[C@]5(C)CC[C@@]4(C)[C@]3(C)CC[C@@H]12 | > 50 | inactive | > 50 | > 50 | inactive | > 50 | inactive
18 | CC1(C)S[C@@H]2[C@H](NC(=O)[C@H](N)c3ccccc3)C(=O)N2[C@H]1C(=O)O [AMPICILLIN] | – | – | – | – | – | 1.4 (≈ 4.01 µM) | –
19 | CN[C@@H]1[C@H](O[C@H]2[C@H](O[C@H]3[C@H](O)[C@@H](O)[C@H](N=C(N)N)[C@@H](O)[C@@H]3N=C(N)N)O[C@@H](C)[C@]2(O)C=O)O[C@@H](CO)[C@H](O)[C@H]1O [STREPTOMYCIN] | – | – | 2.9 (≈ 4.99 µM) | 5.8 (≈ 9.97 µM) | – | – | –
